Results published in ChEMBL document CHEMBL1157912, “Impact of nature and length of linker incorporated in agonists on toll-like receptor 9-mediated immune responses” (J Med Chem, 2010).
The source made the active and inactive calls. The calls are words filed in the database; no cut-off is given here.

Tests used:
[1] = molecular target: T1, Toll-like receptor 9 (Homo sapiens) (UniProt Q9NR96); experiment: Induction of TLR9-mediated human B cell proliferation assessed as [3H]thymidine uptake after 56 hrs by scintillation counting
T1 sequence (whole entry): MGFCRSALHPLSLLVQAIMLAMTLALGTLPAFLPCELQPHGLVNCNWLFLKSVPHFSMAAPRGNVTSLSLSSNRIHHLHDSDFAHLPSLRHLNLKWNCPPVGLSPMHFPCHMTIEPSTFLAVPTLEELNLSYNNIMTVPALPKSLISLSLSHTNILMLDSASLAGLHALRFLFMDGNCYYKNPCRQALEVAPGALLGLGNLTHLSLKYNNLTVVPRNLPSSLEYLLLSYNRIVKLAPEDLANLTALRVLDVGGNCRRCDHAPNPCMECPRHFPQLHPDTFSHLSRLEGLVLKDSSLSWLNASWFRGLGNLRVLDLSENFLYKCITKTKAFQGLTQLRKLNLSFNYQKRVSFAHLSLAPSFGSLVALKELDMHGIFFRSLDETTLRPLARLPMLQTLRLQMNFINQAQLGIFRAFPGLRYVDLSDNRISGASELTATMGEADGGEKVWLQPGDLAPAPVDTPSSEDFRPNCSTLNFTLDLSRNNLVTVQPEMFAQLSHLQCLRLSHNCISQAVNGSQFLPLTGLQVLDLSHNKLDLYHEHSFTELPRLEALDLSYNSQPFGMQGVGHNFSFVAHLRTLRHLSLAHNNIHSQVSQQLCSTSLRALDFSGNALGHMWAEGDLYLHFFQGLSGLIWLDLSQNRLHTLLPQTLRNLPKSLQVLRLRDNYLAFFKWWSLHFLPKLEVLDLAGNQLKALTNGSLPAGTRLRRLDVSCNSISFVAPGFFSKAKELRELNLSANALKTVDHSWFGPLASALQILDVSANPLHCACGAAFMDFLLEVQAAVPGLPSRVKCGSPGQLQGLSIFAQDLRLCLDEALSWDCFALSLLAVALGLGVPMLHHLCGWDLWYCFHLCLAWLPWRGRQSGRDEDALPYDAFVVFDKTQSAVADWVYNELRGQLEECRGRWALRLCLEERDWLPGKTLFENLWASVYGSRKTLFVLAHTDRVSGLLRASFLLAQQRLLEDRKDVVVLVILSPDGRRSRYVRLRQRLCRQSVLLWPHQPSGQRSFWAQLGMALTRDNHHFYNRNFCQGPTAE
How it was run: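 B cells were purified from human PBMCs (healthy volunteers), about 1 × 10⁵ cells, and stimulated with various agonist concentrations for 56 h. Cells were then pulsed with 0.75 μCi [³H]-thymidine and harvested 16 h later. Incorporation was counted by scintillation and reported as cpm.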

Mus musculus = experiment: Immunostimulatory activity in C57BL/6 mouse assessed as increase in serum IL12 level at 1 mg/kg, sc after 2 hrs by ELISA; type: functional, organism-based; design: dose 1 mg/kg
How it was run: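 Female C57BL/6 mice (n=3) received a single subcutaneous agonist dose of 1 mg/kg. Blood was taken by retro-orbital bleeding 2 h later, and serum IL-12 was measured by sandwich ELISA. Values are the mean of three mice ± SD.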

[2] = molecular target: T1, Toll-like receptor 9 (Homo sapiens); experiment: Induction of TLR9-mediated immune stimulation in human PBMC assessed as IL2R production at 2 ug/ml after 24 hrs by luminex multiplex assay (RVb = 0.02 +/- 0.01 ng/ml)

Activity [1]	Activity [2] [ng/mL]	Compound	Activity (Mus musculus)
Dose-dependent effect	0.03	Cc1cn([C@H]2C[C@H](OCCC(O)CCOP(=O)(S)O[C@H]3C[C@H](n4cc(C)c(=O)[nH]c4=O)O[C@@H]3COP(=O)(S)O[C@H]3[C@@H](O)[C@H](n4ccc(N)nc4=O)O[C@@H]3COP(=O)(S)O[C@H]3C[C@H](n4cc(C)c(=O)[nH]c4=O)O[C@@H]3COP(=O)(S)O[C@H]3C[C@H](n4cc(C)c(=O)[nH]c4=O)O[C@@H]3COP(=O)(S)O[C@H]3C[C@H](n4ccc5c(=O)[nH]c(N)nc54)O[C@@H]3COP(=O)(S)O[C@H]3[C@@H](O)[C@H](n4ccc(N)nc4=O)O[C@@H]3COP(=O)(S)O[C@H]3C[C@H](n4cc(C)c(=O)[nH]c4=O)O[C@@H]3COP(=O)(S)O[C@H]3[C@@H](O)[C@H](n4cnc5c(=O)[nH]c(N)nc54)O[C@@H]3COP(=O)(S)O[C@H]3C[C@H](n4cc(C)c(=O)[nH]c4=O)O[C@@H]3COP(=O)(S)O[C@H]3[C@@H](O)[C@H](n4ccc(N)nc4=O)O[C@@H]3COP(=O)(S)O[C@H]3C[C@H](n4cc(C)c(=O)[nH]c4=O)O[C@@H]3CO)[C@@H](COP(=O)(S)O[C@H]3[C@@H](O)[C@H](n4ccc(N)nc4=O)O[C@@H]3COP(=O)(S)O[C@H]3C[C@H](n4cc(C)c(=O)[nH]c4=O)O[C@@H]3COP(=O)(S)O[C@H]3C[C@H](n4cc(C)c(=O)[nH]c4=O)O[C@@H]3COP(=O)(S)O[C@H]3C[C@H](n4ccc5c(=O)[nH]c(N)nc54)O[C@@H]3COP(=O)(S)O[C@H]3[C@@H](O)[C@H](n4ccc(N)nc4=O)O[C@@H]3COP(=O)(S)O[C@H]3C[C@H](n4cc(C)c(=O)[nH]c4=O)O[C@@H]3COP(=O)(S)O[C@H]3[C@@H](O)[C@H](n4cnc5c(=O)[nH]c(N)nc54)O[C@@H]3COP(=O)(S)O[C@H]3C[C@H](n4cc(C)c(=O)[nH]c4=O)O[C@@H]3COP(=O)(S)O[C@H]3[C@@H](O)[C@H](n4ccc(N)nc4=O)O[C@@H]3COP(=O)(S)O[C@H]3C[C@H](n4cc(C)c(=O)[nH]c4=O)O[C@@H]3CO)O2)c(=O)[nH]c1=O (some centres not stated)	Active
Dose-dependent effect	0.09	Cc1cn([C@H]2C[C@H](OCC[C@H](O)COP(=O)(S)O[C@H]3C[C@H](n4cc(C)c(=O)[nH]c4=O)O[C@@H]3COP(=O)(S)O[C@H]3[C@@H](O)[C@H](n4ccc(N)nc4=O)O[C@@H]3COP(=O)(S)O[C@H]3C[C@H](n4cc(C)c(=O)[nH]c4=O)O[C@@H]3COP(=O)(S)O[C@H]3C[C@H](n4cc(C)c(=O)[nH]c4=O)O[C@@H]3COP(=O)(S)O[C@H]3C[C@H](n4ccc5c(=O)[nH]c(N)nc54)O[C@@H]3COP(=O)(S)O[C@H]3[C@@H](O)[C@H](n4ccc(N)nc4=O)O[C@@H]3COP(=O)(S)O[C@H]3C[C@H](n4cc(C)c(=O)[nH]c4=O)O[C@@H]3COP(=O)(S)O[C@H]3[C@@H](O)[C@H](n4cnc5c(=O)[nH]c(N)nc54)O[C@@H]3COP(=O)(S)O[C@H]3C[C@H](n4cc(C)c(=O)[nH]c4=O)O[C@@H]3COP(=O)(S)O[C@H]3[C@@H](O)[C@H](n4ccc(N)nc4=O)O[C@@H]3COP(=O)(S)O[C@H]3C[C@H](n4cc(C)c(=O)[nH]c4=O)O[C@@H]3CO)[C@@H](COP(=O)(S)O[C@H]3[C@@H](O)[C@H](n4ccc(N)nc4=O)O[C@@H]3COP(=O)(S)O[C@H]3C[C@H](n4cc(C)c(=O)[nH]c4=O)O[C@@H]3COP(=O)(S)O[C@H]3C[C@H](n4cc(C)c(=O)[nH]c4=O)O[C@@H]3COP(=O)(S)O[C@H]3C[C@H](n4ccc5c(=O)[nH]c(N)nc54)O[C@@H]3COP(=O)(S)O[C@H]3[C@@H](O)[C@H](n4ccc(N)nc4=O)O[C@@H]3COP(=O)(S)O[C@H]3C[C@H](n4cc(C)c(=O)[nH]c4=O)O[C@@H]3COP(=O)(S)O[C@H]3[C@@H](O)[C@H](n4cnc5c(=O)[nH]c(N)nc54)O[C@@H]3COP(=O)(S)O[C@H]3C[C@H](n4cc(C)c(=O)[nH]c4=O)O[C@@H]3COP(=O)(S)O[C@H]3[C@@H](O)[C@H](n4ccc(N)nc4=O)O[C@@H]3COP(=O)(S)O[C@H]3C[C@H](n4cc(C)c(=O)[nH]c4=O)O[C@@H]3CO)O2)c(=O)[nH]c1=O (some centres not stated)	Active
Dose-dependent effect	0.04	Cc1cn([C@H]2C[C@H](OCCOCCOCCOCCOP(=O)(S)O[C@H]3C[C@H](n4cc(C)c(=O)[nH]c4=O)O[C@@H]3COP(=O)(S)O[C@H]3[C@@H](O)[C@H](n4ccc(N)nc4=O)O[C@@H]3COP(=O)(S)O[C@H]3C[C@H](n4cc(C)c(=O)[nH]c4=O)O[C@@H]3COP(=O)(S)O[C@H]3C[C@H](n4cc(C)c(=O)[nH]c4=O)O[C@@H]3COP(=O)(S)O[C@H]3C[C@H](n4ccc5c(=O)[nH]c(N)nc54)O[C@@H]3COP(=O)(S)O[C@H]3[C@@H](O)[C@H](n4ccc(N)nc4=O)O[C@@H]3COP(=O)(S)O[C@H]3C[C@H](n4cc(C)c(=O)[nH]c4=O)O[C@@H]3COP(=O)(S)O[C@H]3[C@@H](O)[C@H](n4cnc5c(=O)[nH]c(N)nc54)O[C@@H]3COP(=O)(S)O[C@H]3C[C@H](n4cc(C)c(=O)[nH]c4=O)O[C@@H]3COP(=O)(S)O[C@H]3[C@@H](O)[C@H](n4ccc(N)nc4=O)O[C@@H]3COP(=O)(S)O[C@H]3C[C@H](n4cc(C)c(=O)[nH]c4=O)O[C@@H]3CO)[C@@H](COP(=O)(S)O[C@H]3[C@@H](O)[C@H](n4ccc(N)nc4=O)O[C@@H]3COP(=O)(S)O[C@H]3C[C@H](n4cc(C)c(=O)[nH]c4=O)O[C@@H]3COP(=O)(S)O[C@H]3C[C@H](n4cc(C)c(=O)[nH]c4=O)O[C@@H]3COP(=O)(S)O[C@H]3C[C@H](n4ccc5c(=O)[nH]c(N)nc54)O[C@@H]3COP(=O)(S)O[C@H]3[C@@H](O)[C@H](n4ccc(N)nc4=O)O[C@@H]3COP(=O)(S)O[C@H]3C[C@H](n4cc(C)c(=O)[nH]c4=O)O[C@@H]3COP(=O)(S)O[C@H]3[C@@H](O)[C@H](n4cnc5c(=O)[nH]c(N)nc54)O[C@@H]3COP(=O)(S)O[C@H]3C[C@H](n4cc(C)c(=O)[nH]c4=O)O[C@@H]3COP(=O)(S)O[C@H]3[C@@H](O)[C@H](n4ccc(N)nc4=O)O[C@@H]3COP(=O)(S)O[C@H]3C[C@H](n4cc(C)c(=O)[nH]c4=O)O[C@@H]3CO)O2)c(=O)[nH]c1=O (some centres not stated)	Active
Dose-dependent effect	0.02	Cc1cn([C@H]2C[C@H](O[C@@H]3C[C@@H](O)C[C@@H](OP(=O)(S)O[C@H]4C[C@H](n5cc(C)c(=O)[nH]c5=O)O[C@@H]4COP(=O)(S)O[C@H]4[C@@H](O)[C@H](n5ccc(N)nc5=O)O[C@@H]4COP(=O)(S)O[C@H]4C[C@H](n5cc(C)c(=O)[nH]c5=O)O[C@@H]4COP(=O)(S)O[C@H]4C[C@H](n5cc(C)c(=O)[nH]c5=O)O[C@@H]4COP(=O)(S)O[C@H]4C[C@H](n5ccc6c(=O)[nH]c(N)nc65)O[C@@H]4COP(=O)(S)O[C@H]4[C@@H](O)[C@H](n5ccc(N)nc5=O)O[C@@H]4COP(=O)(S)O[C@H]4C[C@H](n5cc(C)c(=O)[nH]c5=O)O[C@@H]4COP(=O)(S)O[C@H]4[C@@H](O)[C@H](n5cnc6c(=O)[nH]c(N)nc65)O[C@@H]4COP(=O)(S)O[C@H]4C[C@H](n5cc(C)c(=O)[nH]c5=O)O[C@@H]4COP(=O)(S)O[C@H]4[C@@H](O)[C@H](n5ccc(N)nc5=O)O[C@@H]4COP(=O)(S)O[C@H]4C[C@H](n5cc(C)c(=O)[nH]c5=O)O[C@@H]4CO)C3)[C@@H](COP(=O)(S)O[C@H]3[C@@H](O)[C@H](n4ccc(N)nc4=O)O[C@@H]3COP(=O)(S)O[C@H]3C[C@H](n4cc(C)c(=O)[nH]c4=O)O[C@@H]3COP(=O)(S)O[C@H]3C[C@H](n4cc(C)c(=O)[nH]c4=O)O[C@@H]3COP(=O)(S)O[C@H]3C[C@H](n4ccc5c(=O)[nH]c(N)nc54)O[C@@H]3COP(=O)(S)O[C@H]3[C@@H](O)[C@H](n4ccc(N)nc4=O)O[C@@H]3COP(=O)(S)O[C@H]3C[C@H](n4cc(C)c(=O)[nH]c4=O)O[C@@H]3COP(=O)(S)O[C@H]3[C@@H](O)[C@H](n4cnc5c(=O)[nH]c(N)nc54)O[C@@H]3COP(=O)(S)O[C@H]3C[C@H](n4cc(C)c(=O)[nH]c4=O)O[C@@H]3COP(=O)(S)O[C@H]3[C@@H](O)[C@H](n4ccc(N)nc4=O)O[C@@H]3COP(=O)(S)O[C@H]3C[C@H](n4cc(C)c(=O)[nH]c4=O)O[C@@H]3CO)O2)c(=O)[nH]c1=O (some centres not stated)	Active
